Compound activity as filed in PubChem.
CHRM4 PAM = positive allosteric modulators of human muscarinic M4 receptor | activation, % at 3 µM | P08173 | actives 0.4% (n = 360,000) | CHO-K1 hM4/Gqi5, Fluo-8 calcium fluorescence, ACh EC20; 0% = ACh EC20, 100% = maximal ACh;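 active means activation above its plate's cutoff, the mean activation of sample wells plus 3 SD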
Target sequence (P08173 whole entry, looked up): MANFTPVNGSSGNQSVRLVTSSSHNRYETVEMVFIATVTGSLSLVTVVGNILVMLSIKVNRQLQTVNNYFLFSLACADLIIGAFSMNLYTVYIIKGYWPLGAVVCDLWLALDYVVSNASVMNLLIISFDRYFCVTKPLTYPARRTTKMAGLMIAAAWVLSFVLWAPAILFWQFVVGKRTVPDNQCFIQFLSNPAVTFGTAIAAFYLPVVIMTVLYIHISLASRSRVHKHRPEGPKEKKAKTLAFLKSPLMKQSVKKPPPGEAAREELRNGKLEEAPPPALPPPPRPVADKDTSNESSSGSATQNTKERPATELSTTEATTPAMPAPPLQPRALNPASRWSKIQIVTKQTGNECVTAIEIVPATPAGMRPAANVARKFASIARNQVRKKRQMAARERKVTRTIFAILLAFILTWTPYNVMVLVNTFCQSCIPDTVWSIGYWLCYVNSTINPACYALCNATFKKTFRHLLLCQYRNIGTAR
M4 ag = agonists of human muscarinic M4 receptor (CHRM4) | activation, % at 3 µM | AID 624127 | actives 0.14% (n = 360,000) | CHO-K1 hM4/Gqi5, Fluo-8 calcium fluorescence; vehicle 0%, full acetylcholine response 100%;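 active means activation above the run mean over all test wells plus 3 SD, cut at about 32% in these data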;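 further: peak over basal fluorescence ratio per well then scaled between controls; 0% = DMSO wells and 100% = acetylcholine at EC100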
TAAR1 antagonist = antagonists of human TAAR1; CHO RD-HGA16 TAAR1, Fluo-8 calcium fluorescence, antagonist; AID 624466; Q96RJ0; inhibition, % at 3 µM; actives 1.5% (n = 360,000);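 active means inhibition above a per-plate cutoff, the mean inhibition of test compounds on that plate plus 3 SD, cut at about 49% in these data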;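 further: 0% = DMSO plus EC80 beta-PEA response and 100% = DMSO alone without agonist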
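System: CHO RD-HGA16 cells bearing hTAAR1. Reagent: EC80 β-phenethylamine stimulus. Schedule: seeding 17-24 h prior, 75-min 37 °C, 30-min RT dye loading. Signal: Fluo-8 intracellular calcium dye fluorescence, real-time kinetic reads. Read-out: % inhibition from peak post-agonist over basal fluorescence ratio. Benchmarks: vehicle wells and EC80 agonist wells. Replicates: n of 1.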
TAAR1 ag = human TAAR1 agonism | Q96RJ0 | CHO RD-HGA16 TAAR1, Fluo-8 calcium fluorescence; vehicle wells 0%, saturating PEA agonist 100% | activation, % at 3 µM | actives 0.99% (n = 360,000);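 active means activation above the mean activation of all test compounds in the run plus 3 SD, cut at about 38% in these data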
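Test system: RD-HGA16 (CHO) cells co-expressing Gα16 and hTAAR1; dosing: one-point dosing at 3 µM (nominal); timing: 17-24 h seeding, 75 min 37 °C dye, 30 min RT; signal: kinetic Fluo-8 calcium fluorescence; read-out basis: % activation relative to PEA EC100 response; controls: DMSO and PEA EC100; replicates: n 1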
M4 antag = CHRM4 antagonism in calcium assay; P08173; actives 0.73% (n = 360,000); AID 624125; inhibition, % at 3 µM; CHO-hM4 cells, ACh EC80, Fluo-8 calcium fluorescence;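 active means inhibition above its plate's cutoff, the mean inhibition of sample wells plus 3 SD, cut at about 27% in these data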;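 further: 0% = acetylcholine EC80 with DMSO and 100% = DMSO without agonist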
nonsel antag count = nonselective antagonism, TAAR1 counter-screen. shares compounds with TAAR1 antagonist. counterscreen cell line, calcium fluorescence, antagonist mode. inhibition, % at 3 µM. actives 77% (n = 2,400). AID 651780; in the data active means inhibition above about 22%;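 further: CHO-Ga16 host cells stimulated with ATP at an EC80 level; 0% = agonist EC80 plus vehicle and 100% = vehicle without agonist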
TAAR1 antag conf = confirmation of human TAAR1 antagonists. shares compounds with TAAR1 antagonist. TAAR1-expressing cells, fluorescence antagonist read-out. inhibition, % at 3 µM. actives 40% (n = 2,400); in the data active means inhibition above about 49%;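 further: CHO-Ga16 host cells challenged with agonist PEA near its EC80; 0% = agonist at EC80 plus vehicle and 100% = vehicle with no agonist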
Ga16 ag counter = counter-screen for TAAR1 antagonists: nonselective Ga16 agonists; shares compounds with TAAR1 antagonist; Ga16-expressing cells, calcium fluorescence, agonist counterscreen; activation, % at 3 µM; actives 18% (n = 2,400); AID 651953; in the data active means activation above about 12%;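 further: 0% = vehicle wells and 100% = saturating stimulus response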
TAAR1 ag count = TAAR1 agonism, antagonist counter-screen; AID 651955; shares compounds with TAAR1 antagonist; hTAAR1 cell line, fluorescence activation, agonist mode; actives 2% (n = 2,400); activation, % at 3 µM; in the data active means activation above about 37%;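 further: CHO cells stably expressing TAAR1 with calcium dye readout; 0% = DMSO vehicle and 100% = full agonist response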
Numbers without * were called inactive. Sampled rows, rich in hits. Any-hit rate of the full collection: about 3%.

Results for O=C(/C=C/c1ccccc1)CC(O)(c1ccccc1)C(F)(F)C(F)F (stereo unspecified) ?
CHRM4 PAM: -33; M4 ag: -2; TAAR1 antagonist: -10; TAAR1 ag: 1; M4 antag: 47*

How did COc1cc(NC(=O)c2cc3ccccc3cc2OC)ccc1NC(=O)c1cccs1 do in these assays?
CHRM4 PAM: -10; M4 ag: 15; TAAR1 antagonist: 85*; TAAR1 ag: 11; M4 antag: 10; nonsel antag count: 23*; TAAR1 antag conf: 51*; Ga16 ag counter: 9; TAAR1 ag count: 8

Results for CCCCCNC(=O)C(c1ccnc2ccccc12)n1c(=O)c(-c2ccccc2)nc2ccccc21 (stereo unspecified) ?
CHRM4 PAM: 3; M4 ag: 2; TAAR1 antagonist: -39; TAAR1 ag: 4; M4 antag: 3

What do the screens show for `C=CC1=CCN(S(=O)(=O)C(C)(C)C)[C@H]1CCO`?
CHRM4 PAM: 6; M4 ag: 1; TAAR1 antagonist: -15; TAAR1 ag: 1; M4 antag: -13

What do the screens show for `Cc1ccccc1OCC(=O)N=Nc1c(O)n(C)c2ccccc12`?
CHRM4 PAM: 4; M4 ag: 2; TAAR1 antagonist: 54*; TAAR1 ag: 6; M4 antag: -4; nonsel antag count: 27*; TAAR1 antag conf: 46; Ga16 ag counter: 6; TAAR1 ag count: 9

How did Cc1ccccc1-n1c(=O)cc(N2CC(C)OC(C)C2)[nH]c1=O (stereo unspecified) do in these assays?
CHRM4 PAM: 2; M4 ag: 0; TAAR1 antagonist: 7; TAAR1 ag: 5; M4 antag: -8

What do the screens show for `CC1CCCCC12NC(=O)N(CC(=O)Nc1ccccc1-c1ccccc1)C2=O` (stereo unspecified)?
CHRM4 PAM: 2; M4 ag: 2; TAAR1 antagonist: -11; TAAR1 ag: 3; M4 antag: 2

What do the screens show for `COc1cc(OC)cc(C(=O)Nc2ccc(-c3nc4ccccc4o3)cc2)c1`?
CHRM4 PAM: -2; M4 ag: 7; TAAR1 antagonist: 64*; TAAR1 ag: 14; M4 antag: 3; nonsel antag count: 26*; TAAR1 antag conf: 31; Ga16 ag counter: 2; TAAR1 ag count: -1

How did Cc1cc(C)c2sc(N(CCCN(C)C)C(=O)COc3ccc(Cl)cc3)nc2c1 do in these assays?
CHRM4 PAM: -16; M4 ag: 18; TAAR1 antagonist: 20; TAAR1 ag: 35; M4 antag: 24

How did C[C@H](NC(=O)[C@@H]1CSC2c3ccccc3C(=O)N21)C(=O)NCCc1ccc(F)cc1 (stereo partly specified) do in these assays?
CHRM4 PAM: 6; M4 ag: 2; TAAR1 antagonist: 3; TAAR1 ag: 28; M4 antag: 6

What do the screens show for `COc1cc(-c2cc(C(=O)Nc3nc4ccccc4s3)c3ccccc3n2)cc(OC)c1OC`?
CHRM4 PAM: -3; M4 ag: 3; TAAR1 antagonist: 58*; TAAR1 ag: 8; M4 antag: 4; nonsel antag count: 37*; TAAR1 antag conf: 39; Ga16 ag counter: 6; TAAR1 ag count: 7

What do the screens show for `CCOC(=O)c1cc(-c2ccccc2)n(CC2CC(c3ccc(OC)cc3)=NO2)n1` (stereo unspecified)?
CHRM4 PAM: -12; M4 ag: 22; TAAR1 antagonist: 75*; TAAR1 ag: 14; M4 antag: 26; nonsel antag count: 30*; TAAR1 antag conf: 51*; Ga16 ag counter: 7; TAAR1 ag count: 8

Results for O=C(NCc1ccc(F)cc1)c1ccc2c(c1)S(=O)(=O)c1ccccc1C2=O ?
CHRM4 PAM: -4; M4 ag: 17; TAAR1 antagonist: 52*; TAAR1 ag: 19; M4 antag: -6; nonsel antag count: 25*; TAAR1 antag conf: 40; Ga16 ag counter: 7; TAAR1 ag count: 13

What do the screens show for `CC1(c2nnc(-c3ccccc3)o2)CC(c2c(Cl)cccc2Cl)=NO1` (stereo unspecified)?
CHRM4 PAM: -2; M4 ag: 2; TAAR1 antagonist: 70*; TAAR1 ag: 21; M4 antag: 5; nonsel antag count: 23*; TAAR1 antag conf: 53*; Ga16 ag counter: 6; TAAR1 ag count: 7

What do the screens show for `CC(O)C1CCC2C3CCC4CC(O)CCC4(C)C3C(=O)CC12C` (stereo unspecified)?
CHRM4 PAM: 1; M4 ag: 2; TAAR1 antagonist: -4; TAAR1 ag: 5; M4 antag: -8

What do the screens show for `CCOc1ccc(C(C(=O)NCC2CCCO2)N(Cc2ccccc2)C(=O)c2snc(C(N)=O)c2N)cc1` (stereo unspecified)?
CHRM4 PAM: -8; M4 ag: 11; TAAR1 antagonist: 57*; TAAR1 ag: 21; M4 antag: 6; nonsel antag count: 35*; TAAR1 antag conf: 57*; Ga16 ag counter: 12*; TAAR1 ag count: 18

What do the screens show for `CC1(C(=O)NCc2cccnc2)Cc2c(-c3cccc(C(F)(F)F)c3)ccnc2O1` (stereo unspecified)?
CHRM4 PAM: 6; M4 ag: 0; TAAR1 antagonist: -48; TAAR1 ag: 1; M4 antag: 1

Results for Cc1nc2ccccc2c(=O)n1/N=C/c1cn[nH]c1-c1ccccc1 ?
CHRM4 PAM: -2; M4 ag: 1; TAAR1 antagonist: 58*; TAAR1 ag: 15; M4 antag: 5; nonsel antag count: 27*; TAAR1 antag conf: 36; Ga16 ag counter: 7; TAAR1 ag count: 8

What do the screens show for `Cc1nc(NC(=O)c2ccccc2)sc1-c1csc(NCc2ccccc2)n1`?
CHRM4 PAM: 11; M4 ag: 7; TAAR1 antagonist: 8; TAAR1 ag: 0; M4 antag: 11

How did COc1cc(OC)c(NC(=O)NNC(=O)C(=O)NC2CC2)cc1Cl do in these assays?
TAAR1 antagonist: -5; TAAR1 ag: -1

What do the screens show for `COc1ccc(NC(=O)c2sc(=O)n(Cc3ccc(F)c(Cl)c3)c2C)cc1OC`?
CHRM4 PAM: 3; M4 ag: 6; TAAR1 antagonist: 1; TAAR1 ag: 6; M4 antag: 1

Results for Cc1ccc(/C=C(/NC(=O)c2ccccc2)C(=O)NCCc2c[nH]c3ccccc23)o1 ?
CHRM4 PAM: -3; M4 ag: 9; TAAR1 antagonist: 58*; TAAR1 ag: 17; M4 antag: -11; nonsel antag count: 25*; TAAR1 antag conf: 42; Ga16 ag counter: 8; TAAR1 ag count: 8
